Reference: ChEMBL document CHEMBL1629545, “A morpholino oligomer targeting highly conserved internal ribosome entry site sequence is able to inhibit multiple species of picornavirus” (Antimicrob Agents Chemother, 2008)
Calls of active or inactive are those of the source. The calls are words filed in the database; no cut-off is given here.

Tests used:
HeLa [1] = experiment: Cytotoxicity against human HeLa cells 10 uM after 24 hrs by MTS assay; format: cell-based
Procedure, shortened: (§1)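 HeLa cells at ~80% confluence, uninfected, exposed to 1–100 μM PPMO or water (mock) in serum-free DMEM-F-12 (1:1) for 24 h. MTS reagent was added for 4 h and absorbance read at 492 nm. Viability was expressed as percent of water-treated cells (set to 100%), averaged over 12 wells.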

HeLa [2] = experiment: Cytotoxicity against human HeLa cells at 10 uM by MTS assay; format: cell-based; procedure, shortened: as §1
Poliovirus 1 = experiment: Antiviral activity against Human poliovirus type 1 infected in Human HeLa cell assessed as inhibition of translation at 10 ug/ml by luciferase reporter gene assay; format: functional, organism-based
Procedure, shortened: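 In-cell translation control: HeLa cells electroporated with 20 μg PV1-Luc replicon RNA were placed in medium with 10 μg/ml puromycin at 37°C in 5% CO2. Luciferase in lysates was read by luminometer at hourly time points after transfection. Two experiments were averaged.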

Vero = experiment: Cytotoxicity against African green monkey Vero cells at 10 uM after 24 hrs by MTS assay; format: cell-based; details: chlorocebus sabaeus
SK-N-MC = experiment: Cytotoxicity against human SK-N-MC cell at 10 uM after 24 hrs by MTS assay; format: cell-based

Row | Compound | Activity (HeLa [1]) | Activity (HeLa [2]) | Activity (Poliovirus 1) | Activity (Vero) | Activity (SK-N-MC)
1 | Cc1cn([C@H]2CN(P(=O)(OC[C@@H]3CN(P(=O)(OC[C@@H]4CN(P(=O)(OC[C@@H]5CN(P(=O)(OC[C@@H]6CN(P(=O)(OC[C@@H]7CN(P(=O)(OC[C@@H]8CN(P(=O)(OC[C@@H]9CN(P(=O)(OC[C@@H]%10CN(P(=O)(OC[C@@H]%11CN(P(=O)(OC[C@@H]%12CN(P(=O)(OC[C@@H]%13CN(P(=O)(OC[C@@H]%14CN(P(=O)(OC[C@@H]%15CN(P(=O)(OC[C@@H]%16CN(P(=O)(OC[C@@H]%17CN(P(=O)(OC[C@@H]%18CN(P(=O)(OC[C@@H]%19CNC[C@H](n%20cnc%21c(=O)[nH]c(N)nc%21%20)O%19)N(C)C)C[C@H](n%19ccc(N)nc%19=O)O%18)N(C)C)C[C@H](n%18cnc%19c(N)ncnc%19%18)O%17)N(C)C)C[C@H](n%17cc(C)c(=O)[nH]c%17=O)O%16)N(C)C)C[C@H](n%16cc(C)c(=O)[nH]c%16=O)O%15)N(C)C)C[C@H](n%15cnc%16c(=O)[nH]c(N)nc%16%15)O%14)N(C)C)C[C@H](n%14ccc(N)nc%14=O)O%13)N(C)C)C[C@H](n%13cnc%14c(=O)[nH]c(N)nc%14%13)O%12)N(C)C)C[C@H](n%12ccc(N)nc%12=O)O%11)N(C)C)C[C@H](n%11cnc%12c(=O)[nH]c(N)nc%12%11)O%10)N(C)C)C[C@H](n%10cc(C)c(=O)[nH]c%10=O)O9)N(C)C)C[C@H](n9cc(C)c(=O)[nH]c9=O)O8)N(C)C)C[C@H](n8ccc(N)nc8=O)O7)N(C)C)C[C@H](n7cnc8c(N)ncnc87)O6)N(C)C)C[C@H](n6cnc7c(=O)[nH]c(N)nc76)O5)N(C)C)C[C@H](n5cnc6c(=O)[nH]c(N)nc65)O4)N(C)C)C[C@H](n4ccc(N)nc4=O)O3)N(C)C)C[C@@H](COP(=O)(N(C)C)N3C[C@@H](COP(=O)(N(C)C)N4C[C@@H](COP(=O)(N(C)C)N5CCN(C(=O)CCNC(=O)CCCCCNC(=O)[C@H](CCCNC(=N)N)NC(=O)CCCCCNC(=O)[C@H](CCCNC(=N)N)NC(=O)[C@H](CCCNC(=N)N)NC(=O)CCCCCNC(=O)[C@H](CCCNC(=N)N)NC(=O)[C@H](CCCNC(=N)N)NC(=O)CCCCCNC(=O)[C@H](CCCNC(=N)N)NC(=O)[C@H](CCCNC(=N)N)NC(=O)CCCCCNC(=O)[C@@H](N)CCCNC(=N)N)CC5)O[C@@H](n5ccc(N)nc5=O)C4)O[C@@H](n4ccc(N)nc4=O)C3)O2)c(=O)[nH]c1=O (stereo not given in full) | Toxic | Non-toxic | inactive | Non-toxic | Non-toxic
2 | Cc1cn([C@H]2CN(P(=O)(OC[C@@H]3CN(P(=O)(OC[C@@H]4CN(P(=O)(OC[C@@H]5CN(P(=O)(OC[C@@H]6CN(P(=O)(OC[C@@H]7CN(P(=O)(OC[C@@H]8CN(P(=O)(OC[C@@H]9CN(P(=O)(OC[C@@H]%10CN(P(=O)(OC[C@@H]%11CN(P(=O)(OC[C@@H]%12CN(P(=O)(OC[C@@H]%13CN(P(=O)(OC[C@@H]%14CN(P(=O)(OC[C@@H]%15CNC[C@H](n%16cnc%17c(=O)[nH]c(N)nc%17%16)O%15)N(C)C)C[C@H](n%15cc(C)c(=O)[nH]c%15=O)O%14)N(C)C)C[C@H](n%14cc(C)c(=O)[nH]c%14=O)O%13)N(C)C)C[C@H](n%13cnc%14c(N)ncnc%14%13)O%12)N(C)C)C[C@H](n%12cnc%13c(N)ncnc%13%12)O%11)N(C)C)C[C@H](n%11ccc(N)nc%11=O)O%10)N(C)C)C[C@H](n%10cnc%11c(N)ncnc%11%10)O9)N(C)C)C[C@H](n9cc(C)c(=O)[nH]c9=O)O8)N(C)C)C[C@H](n8cnc9c(N)ncnc98)O7)N(C)C)C[C@H](n7cnc8c(=O)[nH]c(N)nc87)O6)N(C)C)C[C@H](n6cc(C)c(=O)[nH]c6=O)O5)N(C)C)C[C@H](n5cnc6c(N)ncnc65)O4)N(C)C)C[C@H](n4cc(C)c(=O)[nH]c4=O)O3)N(C)C)C[C@@H](COP(=O)(N(C)C)N3C[C@@H](COP(=O)(N(C)C)N4C[C@@H](COP(=O)(N(C)C)N5C[C@@H](COP(=O)(N(C)C)N6C[C@@H](COP(=O)(N(C)C)N7C[C@@H](COP(=O)(N(C)C)N8C[C@@H](COP(=O)(N(C)C)N9C[C@@H](COP(=O)(N(C)C)N%10CCN(C(=O)CCNC(=O)CCCCCNC(=O)[C@H](CCCNC(=N)N)NC(=O)CCCCCNC(=O)[C@H](CCCNC(=N)N)NC(=O)[C@H](CCCNC(=N)N)NC(=O)CCCCCNC(=O)[C@H](CCCNC(=N)N)NC(=O)[C@H](CCCNC(=N)N)NC(=O)CCCCCNC(=O)[C@H](CCCNC(=N)N)NC(=O)[C@H](CCCNC(=N)N)NC(=O)CCCCCNC(=O)[C@@H](N)CCCNC(=N)N)CC%10)O[C@@H](n%10cnc%11c(=O)[nH]c(N)nc%11%10)C9)O[C@@H](n9ccc(N)nc9=O)C8)O[C@@H](n8cnc9c(N)ncnc98)C7)O[C@@H](n7ccc(N)nc7=O)C6)O[C@@H](n6ccc(N)nc6=O)C5)O[C@@H](n5ccc(N)nc5=O)C4)O[C@@H](n4cnc5c(N)ncnc54)C3)O2)c(=O)[nH]c1=O (stereo not given in full) | Toxic | Non-toxic | inactive | Non-toxic | Non-toxic
3 | Cc1cn([C@H]2CN(P(=O)(OC[C@@H]3CN(P(=O)(OC[C@@H]4CN(P(=O)(OC[C@@H]5CN(P(=O)(OC[C@@H]6CN(P(=O)(OC[C@@H]7CN(P(=O)(OC[C@@H]8CN(P(=O)(OC[C@@H]9CN(P(=O)(OC[C@@H]%10CN(P(=O)(OC[C@@H]%11CN(P(=O)(OC[C@@H]%12CNC[C@H](n%13cnc%14c(N)ncnc%14%13)O%12)N(C)C)C[C@H](n%12cnc%13c(N)ncnc%13%12)O%11)N(C)C)C[C@H](n%11cnc%12c(N)ncnc%12%11)O%10)N(C)C)C[C@H](n%10cc(C)c(=O)[nH]c%10=O)O9)N(C)C)C[C@H](n9cc(C)c(=O)[nH]c9=O)O8)N(C)C)C[C@H](n8cnc9c(N)ncnc98)O7)N(C)C)C[C@H](n7cnc8c(N)ncnc87)O6)N(C)C)C[C@H](n6cnc7c(=O)[nH]c(N)nc76)O5)N(C)C)C[C@H](n5ccc(N)nc5=O)O4)N(C)C)C[C@H](n4ccc(N)nc4=O)O3)N(C)C)C[C@@H](COP(=O)(N(C)C)N3C[C@@H](COP(=O)(N(C)C)N4C[C@@H](COP(=O)(N(C)C)N5C[C@@H](COP(=O)(N(C)C)N6C[C@@H](COP(=O)(N(C)C)N7C[C@@H](COP(=O)(N(C)C)N8C[C@@H](COP(=O)(N(C)C)N9C[C@@H](COP(=O)(N(C)C)N%10C[C@@H](COP(=O)(N(C)C)N%11CCN(C(=O)CCNC(=O)CCCCCNC(=O)[C@H](CCCNC(=N)N)NC(=O)CCCCCNC(=O)[C@H](CCCNC(=N)N)NC(=O)[C@H](CCCNC(=N)N)NC(=O)CCCCCNC(=O)[C@H](CCCNC(=N)N)NC(=O)[C@H](CCCNC(=N)N)NC(=O)CCCCCNC(=O)[C@H](CCCNC(=N)N)NC(=O)[C@H](CCCNC(=N)N)NC(=O)CCCCCNC(=O)[C@@H](N)CCCNC(=N)N)CC%11)O[C@@H](n%11cc(C)c(=O)[nH]c%11=O)C%10)O[C@@H](n%10cc(C)c(=O)[nH]c%10=O)C9)O[C@@H](n9cc(C)c(=O)[nH]c9=O)C8)O[C@@H](n8cc(C)c(=O)[nH]c8=O)C7)O[C@@H](n7cc(C)c(=O)[nH]c7=O)C6)O[C@@H](n6cc(C)c(=O)[nH]c6=O)C5)O[C@@H](n5cc(C)c(=O)[nH]c5=O)C4)O[C@@H](n4ccc(N)nc4=O)C3)O2)c(=O)[nH]c1=O (stereo not given in full) | Toxic | Non-toxic | inactive | Non-toxic | Non-toxic
